According to ChEMBL document CHEMBL4145444, “Investigating the structure-activity relationships of N'-[(5-nitrofuran-2-yl) methylene] substituted hydrazides against Trypanosoma cruzi to design novel active compounds” (Eur J Med Chem, 2018):

Key:
Trypanosoma cruzi [1] = assay: Antitrypanosomal activity against Trypanosoma cruzi Colombiana Tc1 epimastigotes measured after 72 hrs; format: functional, organism-based; conditions: for IC50: Trypanosoma cruzi, Colombiana, 72 h
Procedure, shortened: (§1)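 Exponentially growing epimastigotes (1.0*10^7 parasites/mL) cultured in LIT-FCS medium with compound from 0.4 to 300.0 µM, added from DMSO stock (DMSO ≤1.0%), 72 h at 28 °C. Viable parasites read by absorbance at 562 nm. PGI computed against untreated culture after subtracting compound/medium blanks. IC50 from sigmoid dose-response fit using at least six concentrations. Triplicates, at least two independent experiments.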

Trypanosoma cruzi [2] = assay: Antitrypanosomal activity Trypanosoma cruzi Bug 2149 cl10 Tc5 epimastigotes measured after 72 hrs; format: functional, organism-based; conditions: for IC50: Trypanosoma cruzi, Bug 2149 cl10, CL1-0, 72 h
Procedure, shortened: as §1, with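 “°C.” for “°C. Viable parasites read by absorbance at 562 nm.”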

Trypanosoma cruzi [3] = assay: Antitrypanosomal activity Trypanosoma cruzi Y Tc2 epimastigotes measured after 72 hrs; format: functional, organism-based; conditions: for IC50: Trypanosoma cruzi, Y, 72 h; procedure, shortened: as §1
Trypanosoma cruzi [4] = assay: Antitrypanosomal activity against Trypanosoma cruzi Silvio X10 cl1 Tc1 epimastigotes measured after 72 hrs; format: functional, organism-based; conditions: for IC50: Trypanosoma cruzi, Silvio X10 cl1, 72 h
Procedure, shortened: as §1, with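 “°C.” for “°C. Viable parasites read by absorbance at 562 nm.”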

[5] = Selectivity index, ratio of CC50 for cytotoxicity against human U2OS cells to IC50 for Trypanosoma cruzi Y Tc2 amastigotes infected in human U2OS cells; format: toxicity, cell-based; conditions: read-out: Ratio CC50/IC50
Procedure, shortened: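 Ratio of U2OS CC50 to Y-strain amastigote IC50, both from the same 72 h Draq5-stained HCS assay in infected U2OS cells (2-fold series up to 200 μM, 1% DMSO).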

[6] = Cytotoxicity against human U2OS cells assessed as reduction in cell viability; format: cell-based
Trypanosoma cruzi [7] = assay: Antitrypanosomal activity against Trypanosoma cruzi Y Tc2 amastigotes infected in human U2OS cells up to 200 uM after 72 hrs by Draq5 staining based HCS analysis relative to control; format: functional
Procedure, shortened: (§2)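 U2OS cells (700/well, high-glucose DME, 10% FBS) seeded and incubated 24 h. Then infected with 2,800 Y-strain trypomastigotes harvested from LLC-MK2 cells. On day 3, 14-point 2-fold dilutions added, top 200 μM, 1% DMSO, 72 h. Fixed in 4% PFA, Draq5 stained, imaged at 20x. Infection ratio normalized to DMSO-mock infected and uninfected controls. IC50 by sigmoidal variable-slope fit. Doublets, duplicate experiments.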

Trypanosoma cruzi [8] = assay: Antitrypanosomal activity against Trypanosoma cruzi Y Tc2 amastigotes infected in human U2OS cells after 72 hrs by Draq5 staining based HCS analysis; format: functional, organism-based; procedure, shortened: as §2
Trypanosoma cruzi [9] = assay: Antitrypanosomal activity against Trypanosoma cruzi Colombiana Tc1 trypamastigotes infected in monkey LLC-MK2 cells assessed as inhibition of parasite viability by measuring motility at 1 uM after 20 hrs by light microscopic method relative to control; format: functional; conditions: LLC-MK2, 20 h
Procedure, shortened: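 Colombiana trypomastigotes, centrifuged at 7,000 rpm at 4 °C, resuspended at 10^6/mL in DME with 2% FCS. Exposed to 1 μM compound, 0.5% DMSO final, 20 h at 37 °C, 5% CO2. Viability judged by motility under light microscope. Live parasites counted in a Neubauer chamber. % inhibition relative to drug-free control. Two independent experiments.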

Compound | log1/IC50 (Trypanosoma cruzi [3]) | IC50 (Trypanosoma cruzi [3]) [µM] | IC50 (Trypanosoma cruzi [8]) [nM] | log1/IC50 (Trypanosoma cruzi [1]) | IC50 (Trypanosoma cruzi [1]) [µM] | log1/IC50 (Trypanosoma cruzi [2]) | IC50 (Trypanosoma cruzi [2]) [µM] | log1/IC50 (Trypanosoma cruzi [4]) | IC50 (Trypanosoma cruzi [4]) [µM] | selectivity ratio [5] | CC50 [6] [µM] | Emax (Trypanosoma cruzi [7]) [%] | inhibition at 1 µM (Trypanosoma cruzi [9]) [%]
CCCCNc1ccc(C(=O)N/N=C/c2ccc([N+](=O)[O-])o2)cc1 | 5.47 | – | 350 | 5.4 | 3.94 | 5.35 | – | 5.36 | – | 34.4 | 12 | 102 | –
O=C(N/N=C/c1ccc([N+](=O)[O-])o1)c1cccs1 | 5.26 | 5.51 | 1060 | 4.82 | 15.1 | 5.16 | 6.87 | 4.89 | 12.8 | 53.9 | 57.2 | 94.5 | –
Cc1nnsc1C(=O)N/N=C/c1ccc([N+](=O)[O-])o1 | 4.76 | 17.3 | – | 4.85 | 14.2 | 4.73 | 18.7 | 4.47 | 34.1 | – | – | – | –
CC(C)(C)OC(=O)N/N=C/c1ccc([N+](=O)[O-])o1 | – | – | – | 5.13 | 7.41 | – | – | – | – | – | – | – | –
Cc1ccc(C(=O)N/N=C/c2ccc([N+](=O)[O-])o2)cc1 | – | – | – | 4.92 | 11.9 | – | – | – | – | – | – | – | –
O=C(N/N=C/c1ccc([N+](=O)[O-])o1)c1ccccc1 | – | – | – | 4.95 | 11.3 | – | – | – | – | – | – | – | –
CCCOc1ccc(C(=O)N/N=C/c2ccc([N+](=O)[O-])o2)cc1 | – | – | – | 5.28 | 5.26 | – | – | – | – | – | – | – | –
CCCCCC(=O)N/N=C/c1ccc([N+](=O)[O-])o1 | – | – | 2610 | 5.12 | 7.58 | – | – | – | – | 7.39 | 19.3 | 115 | –
Cc1cccc(C(=O)N/N=C/c2ccc([N+](=O)[O-])o2)c1 | – | – | – | 5.07 | 8.53 | – | – | – | – | – | – | – | –
O=C(N/N=C/c1ccc([N+](=O)[O-])o1)c1ccc(Cl)cc1 | – | – | – | 5.06 | 8.64 | – | – | – | – | – | – | – | –
O=C(N/N=C/c1ccc([N+](=O)[O-])o1)C1CCCCC1 | – | – | 2900 | 4.99 | 10.2 | – | – | – | – | 8.77 | 25.4 | 119 | –
CCOc1ccc(C(=O)N/N=C/c2ccc([N+](=O)[O-])o2)cc1 | 5.01 | 9.74 | – | 4.94 | 11.6 | 5.2 | 6.26 | 4.86 | 13.8 | – | – | – | –
O=C(N/N=C/c1ccc([N+](=O)[O-])o1)C1CCCC1 | – | – | – | 5.01 | 9.67 | – | – | – | – | – | – | – | –
CN(C)c1ccc(C(=O)N/N=C/c2ccc([N+](=O)[O-])o2)cc1 | – | – | – | 4.07 | 85.5 | – | – | – | – | – | – | – | –
CCCc1ccc(C(=O)N/N=C/c2ccc([N+](=O)[O-])o2)cc1 | – | – | – | 5.14 | 7.25 | – | – | – | – | – | – | – | –
COc1ccc(C(=O)N/N=C/c2ccc([N+](=O)[O-])o2)cc1 | – | – | – | 5.09 | 8.08 | – | – | – | – | – | – | – | –
O=C(Cn1ccnc1[N+](=O)[O-])NCc1ccccc1 [BENZNIDAZOLE] | – | – | 64300 | – | 47.9 | – | – | – | – | – | > 200 | 85.2 | –
O=C(N/N=C/c1ccc([N+](=O)[O-])o1)c1cccc([N+](=O)[O-])c1 | 4.36 | 44.1 | – | 4.39 | 40.6 | 4.52 | 30.4 | 4.28 | 52.3 | – | – | – | –
CCc1ccc(C(=O)N/N=C/c2ccc([N+](=O)[O-])o2)cc1 | 5.04 | 9.11 | – | 5.18 | 6.55 | 5.02 | 9.53 | 4.91 | 12.3 | – | – | – | –
O=C(Cc1ccccc1)N/N=C/c1ccc([N+](=O)[O-])o1 | – | – | – | 5 | 10.1 | – | – | – | – | – | – | – | –
O=C(N/N=C/c1ccc([N+](=O)[O-])o1)c1ccccc1Oc1ccccc1 | – | – | – | 5.24 | 5.79 | – | – | – | – | – | – | – | –
CC(C)c1ccc(C(=O)N/N=C/c2ccc([N+](=O)[O-])o2)cc1 | – | – | – | 5.22 | – | – | – | – | – | – | – | – | –
CCCCCCCCC(=O)N/N=C/c1ccc([N+](=O)[O-])o1 | – | – | – | 5.09 | 8.07 | – | – | – | – | – | – | – | –

The next lines start with results.

log1/IC50 (Trypanosoma cruzi [3]) | IC50 (Trypanosoma cruzi [3]) [µM] | IC50 (Trypanosoma cruzi [8]) [nM] | Compound | log1/IC50 (Trypanosoma cruzi [1]) | IC50 (Trypanosoma cruzi [1]) [µM] | log1/IC50 (Trypanosoma cruzi [2]) | IC50 (Trypanosoma cruzi [2]) [µM] | log1/IC50 (Trypanosoma cruzi [4]) | IC50 (Trypanosoma cruzi [4]) [µM] | selectivity ratio [5] | CC50 [6] [µM] | Emax (Trypanosoma cruzi [7]) [%] | inhibition at 1 µM (Trypanosoma cruzi [9]) [%]
4.6 | 24.9 | – | O=C(N/N=C/c1ccc([N+](=O)[O-])o1)c1ccco1 | 4.88 | 13.1 | 5 | 9.99 | 4.75 | 17.9 | – | – | – | –
4.09 | 80.2 | – | N#CCC(=O)N/N=C/c1ccc([N+](=O)[O-])o1 | 4.22 | 60.6 | 4.56 | 27.4 | 4.39 | 40.5 | – | – | – | –
– | – | 4620 | CC(=O)N/N=C/c1ccc([N+](=O)[O-])o1 [NIHYDRAZONE] | 5.02 | 9.52 | – | – | – | – | 8.49 | 39.2 | 98.7 | –
5.51 | – | 1330 | CCCCc1ccc(C(=O)N/N=C/c2ccc([N+](=O)[O-])o2)cc1 | 5.61 | 2.45 | 5.33 | – | 5.32 | – | 14.7 | 19.6 | 115 | –
4.98 | 10.6 | – | O=C(N/N=C/c1ccc([N+](=O)[O-])o1)c1cccc(C(F)(F)F)c1 | 5 | 9.98 | 4.84 | 14.6 | 4.59 | 25.5 | – | – | – | –
5.93 | – | 710 | O=C(N/N=C/c1ccc([N+](=O)[O-])o1)c1ccc(-c2ccccc2)cc1 | 5.51 | 3.06 | 5.74 | – | 5.71 | – | 154 | 109 | 97.8 | –
5.15 | 7.15 | 1870 | O=C(N/N=C/c1ccc([N+](=O)[O-])o1)c1ccc2ccccc2c1 | 5.12 | 7.58 | 5 | 9.9 | 5.02 | 9.59 | 34.3 | 64.2 | 97 | –
4.89 | – | 5180 | CC1CS(=O)(=O)CCN1/N=C/c1ccc([N+](=O)[O-])o1 (centres undefined) [NIFURTIMOX] | 5 | 9.93 | 5.14 | – | 5.22 | – | 16.4 | 85.2 | 96.6 | 7.3
3.52 | – | 4260 | O=C(N/N=C/c1ccc([N+](=O)[O-])o1)c1ccc(O)cc1 [NIFUROXAZIDE] | 3.73 | 188 | 3.52 | – | 3.52 | – | 10.7 | 45.7 | 91.9 | –
4.85 | 14.2 | – | COc1ccc(C(=O)N/N=C/c2ccc([N+](=O)[O-])o2)cc1OC | 4.58 | 26.6 | 4.76 | 17.2 | 4.56 | 27.3 | – | – | – | –
– | – | 1430 | CC(C)(C)c1ccc(C(=O)N/N=C/c2ccc([N+](=O)[O-])o2)cc1 | 5.21 | 6.1 | – | – | – | – | > 140 | > 200 | 98.4 | –
– | – | 1770 | N#Cc1ccc(C(=O)N/N=C/c2ccc([N+](=O)[O-])o2)cc1 | 4.69 | 20.2 | – | – | – | – | 12.1 | 21.4 | 95.5 | –
5.46 | – | 1460 | CCCCOc1ccc(C(=O)N/N=C/c2ccc([N+](=O)[O-])o2)cc1 | 5.54 | 2.86 | 5.37 | – | 5.29 | – | 31.9 | 46.6 | 115 | –
